Tested on: U2OS
Assay: Multiplex assay against U2OS
Format: toxicity, cell-based
Conditions: human
Summary of the method: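 Live cells were stained at seeding with Hoechst33342, BioTracker Green Microtubule Cytoskeleton Dye, MitoTracker Red and Annexin V Alexa Fluor 680. Following compound addition, they were imaged on a CQ1 microscope at 37°C and 5% CO2 and gated by CellPathfinder machine learning into Hoechst high-intensity objects or normal cells, with normal cells split into healthy, pyknosed or fragmented nuclei and pyknosed cells into mitotic or apoptotic. Tubulin, mitochondrial-mass and membrane-permeability phenotypes are per cents of healthy-nucleus cells.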

[1] = 12 h, 1 µM, compound concentration 1 uM, replicate 1
[2] = 12 h, 1 µM, compound concentration 1 uM, replicate 2
[3] = 12 h, 10 µM, compound concentration 10 uM, replicate 1
[4] = 12 h, 10 µM, compound concentration 10 uM, replicate 2
[5] = 24 h, 1 µM, compound concentration 1 uM, replicate 1
[6] = 24 h, 1 µM, compound concentration 1 uM, replicate 2
[7] = 24 h, 10 µM, compound concentration 10 uM, replicate 1
[8] = 24 h, 10 µM, compound concentration 10 uM, replicate 2
[9] = 48 h, 1 µM, compound concentration 1 uM, replicate 1
[10] = 48 h, 1 µM, compound concentration 1 uM, replicate 2
[11] = 48 h, 10 µM, compound concentration 10 uM, replicate 1
[12] = 48 h, 10 µM, compound concentration 10 uM, replicate 2

## Cc1onc(-c2ccccc2Cl)c1C(=O)N(C)c1ccc(Cl)cc1
[1]
  Population Apoptotic (%): 82%
  Population Fragmented Nuclei (%): 26%
  Population Healthy Nuclei (%): 67%
  Population Hoechst High Intensity Objects (%): 0%
  Population Membrane Permeable-Phenotype (%): 3%
  Population Mitochondria Different-Phenotype (%): 2%
  Population Mitotic Cells (%): 17%
  Population Normal (%): 99%
  Population Pyknosed Nuclei (%): 6%
  Population Tubulin-Different-Phenotype (%): 1%
  Total Cell Count: 277
[2]
  Population Apoptotic (%): 78%
  Population Fragmented Nuclei (%): 10%
  Population Healthy Nuclei (%): 79%
  Population Hoechst High Intensity Objects (%): 1%
  Population Membrane Permeable-Phenotype (%): 4%
  Population Mitochondria Different-Phenotype (%): 1%
  Population Mitotic Cells (%): 21%
  Population Normal (%): 98%
  Population Pyknosed Nuclei (%): 10%
  Population Tubulin-Different-Phenotype (%): 3%
  Total Cell Count: 136
[3]
  Population Apoptotic (%): 79%
  Population Fragmented Nuclei (%): 28%
  Population Healthy Nuclei (%): 58%
  Population Hoechst High Intensity Objects (%): 4%
  Population Membrane Permeable-Phenotype (%): 12%
  Population Mitochondria Different-Phenotype (%): 5%
  Population Mitotic Cells (%): 20%
  Population Normal (%): 95%
  Population Pyknosed Nuclei (%): 12%
  Population Tubulin-Different-Phenotype (%): 5%
  Total Cell Count: 244
[4]
  Population Apoptotic (%): 77%
  Population Fragmented Nuclei (%): 24%
  Population Healthy Nuclei (%): 56%
  Population Hoechst High Intensity Objects (%): 0%
  Population Membrane Permeable-Phenotype (%): 7%
  Population Mitochondria Different-Phenotype (%): 6%
  Population Mitotic Cells (%): 22%
  Population Normal (%): 99%
  Population Pyknosed Nuclei (%): 19%
  Population Tubulin-Different-Phenotype (%): 4%
  Total Cell Count: 113
[5]
  Population Apoptotic (%): 100%
  Population Fragmented Nuclei (%): 23%
  Population Healthy Nuclei (%): 70%
  Population Hoechst High Intensity Objects (%): 0%
  Population Membrane Permeable-Phenotype (%): 2%
  Population Mitochondria Different-Phenotype (%): 2%
  Population Mitotic Cells (%): 0%
  Population Normal (%): 99%
  Population Pyknosed Nuclei (%): 5%
  Population Tubulin-Different-Phenotype (%): 0%
  Total Cell Count: 328
[6]
  Population Apoptotic (%): 83%
  Population Fragmented Nuclei (%): 11%
  Population Healthy Nuclei (%): 81%
  Population Hoechst High Intensity Objects (%): 1%
  Population Membrane Permeable-Phenotype (%): 4%
  Population Mitochondria Different-Phenotype (%): 5%
  Population Mitotic Cells (%): 16%
  Population Normal (%): 98%
  Population Pyknosed Nuclei (%): 7%
  Population Tubulin-Different-Phenotype (%): 2%
  Total Cell Count: 168
[7]
  Population Apoptotic (%): 72%
  Population Fragmented Nuclei (%): 26%
  Population Healthy Nuclei (%): 62%
  Population Hoechst High Intensity Objects (%): 3%
  Population Membrane Permeable-Phenotype (%): 11%
  Population Mitochondria Different-Phenotype (%): 6%
  Population Mitotic Cells (%): 27%
  Population Normal (%): 96%
  Population Pyknosed Nuclei (%): 11%
  Population Tubulin-Different-Phenotype (%): 4%
  Total Cell Count: 299
[8]
  Population Apoptotic (%): 64%
  Population Fragmented Nuclei (%): 20%
  Population Healthy Nuclei (%): 66%
  Population Membrane Permeable-Phenotype (%): 8%
  Population Mitochondria Different-Phenotype (%): 7%
  Population Mitotic Cells (%): 35%
  Population Pyknosed Nuclei (%): 13%
  Population Tubulin-Different-Phenotype (%): 7%
  Total Cell Count: 129
[9]
  Population Apoptotic (%): 87%
  Population Fragmented Nuclei (%): 16%
  Population Healthy Nuclei (%): 75%
  Population Hoechst High Intensity Objects (%): 2%
  Population Membrane Permeable-Phenotype (%): 4%
  Population Mitochondria Different-Phenotype (%): 3%
  Population Mitotic Cells (%): 12%
  Population Normal (%): 97%
  Population Pyknosed Nuclei (%): 7%
  Population Tubulin-Different-Phenotype (%): 2%
  Total Cell Count: 450
[10]
  Population Apoptotic (%): 89%
  Population Fragmented Nuclei (%): 12%
  Population Hoechst High Intensity Objects (%): 1%
  Population Membrane Permeable-Phenotype (%): 1%
  Population Mitochondria Different-Phenotype (%): 2%
  Population Mitotic Cells (%): 10%
  Population Normal (%): 98%
  Population Pyknosed Nuclei (%): 11%
  Population Tubulin-Different-Phenotype (%): 1%
  Total Cell Count: 252
[11]
  Population Apoptotic (%): 69%
  Population Fragmented Nuclei (%): 22%
  Population Healthy Nuclei (%): 67%
  Population Hoechst High Intensity Objects (%): 3%
  Population Membrane Permeable-Phenotype (%): 10%
  Population Mitochondria Different-Phenotype (%): 5%
  Population Mitotic Cells (%): 30%
  Population Normal (%): 96%
  Population Pyknosed Nuclei (%): 9%
  Population Tubulin-Different-Phenotype (%): 4%
  Total Cell Count: 413
[12]
  Population Apoptotic (%): 90%
  Population Fragmented Nuclei (%): 23%
  Population Healthy Nuclei (%): 65%
  Population Hoechst High Intensity Objects (%): 2%
  Population Membrane Permeable-Phenotype (%): 9%
  Population Mitotic Cells (%): 10%
  Population Normal (%): 97%
  Population Pyknosed Nuclei (%): 11%
  Population Tubulin-Different-Phenotype (%): 3%
  Total Cell Count: 182

Reference: ChEMBL document CHEMBL5058577, “EUbOPEN Chemogenomics Library 2 (Multiplex)” (2022)
